Assay results taken from ChEMBL document CHEMBL1132419 (J Med Chem, 1999).

Columns and labels:
Plasmodium falciparum = test: Antimalarial activity against chloroquine-sensitive Plasmodium falciparum NF54; assay type: functional, organism-based
Mus musculus [1] = test: In vivo antimalarial activity against Plasmodium berghei N on oral administration.; assay type: functional
Summary of the method: (§1)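 Mice, 5 per dose group, given 1, 3, 10 or 30 mg/kg once daily for 4 days by the route stated; ED values derived from the four-dose series.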

Mus musculus [2] = test: In vivo antimalarial activity against Plasmodium berghei N on subcutaneous administration.; assay type: functional; conditions: sc; summary of the method: as §1
Plasmodium berghei = test: Antimalarial activity against Plasmodium berghei N; conditions: Mus musculus

| Compound | IC50 (Plasmodium falciparum) [nM] | ED90 (Mus musculus [2]) [mg/kg] | further results |
| --- | --- | --- | --- |
| CSc1ccc(C#[C][Al]([CH3])[CH2][C@@H]2O[C@@H]3O[C@]4(C)CC[C@H]5[C@H](C)CC[C@@H]([C@H]2C)[C@@]35OO4)cc1 | 8.4 | – | – |
| C[C@H]1[C@H]([CH2][Al]([CH3])[C]#Cc2ccc(F)cc2)O[C@@H]2O[C@]3(C)CC[C@H]4[C@H](C)CC[C@@H]1[C@@]24OO3 | 8.3 | – | – |
| C[C@H]1[C@H](c2ccco2)O[C@@H]2OC3(C)CC[C@H]4[C@H](C)CC[C@@H]1[C@@]24OO3 (single isomer, unassigned) | 1.4 | 2 | ED90 (Mus musculus [1]): 24 mg/kg |
| C[C@H]1[C@H](c2ccc(C(C)(C)C)o2)O[C@@H]2OC3(C)CC[C@H]4[C@H](C)CC[C@@H]1[C@@]24OO3 (single isomer, unassigned) | 10 | – | – |
| COc1cc(OC)c([C@@H]2O[C@@H]3OC4(C)CC[C@H]5[C@H](C)CC[C@@H]([C@H]2C)[C@@]35OO4)c(OC)c1 (single isomer, unassigned) | 7.8 | – | – |
| CCc1ccc([C@@H]2O[C@@H]3OC4(C)CC[C@H]5[C@H](C)CC[C@@H]([C@H]2C)[C@@]35OO4)o1 (single isomer, unassigned) | 8.6 | – | – |
| C[C@H]1[C@H](c2cccs2)O[C@@H]2OC3(C)CC[C@H]4[C@H](C)CC[C@@H]1[C@@]24OO3 (single isomer, unassigned) | 5.1 | – | – |
| C[C@H]1[C@H](c2cccn2Cc2ccco2)O[C@@H]2OC3(C)CC[C@H]4[C@H](C)CC[C@@H]1[C@@]24OO3 (single isomer, unassigned) | 9.4 | – | – |
| C[C@H]1[C@H](c2cccn2Cc2ccccc2)O[C@@H]2OC3(C)CC[C@H]4[C@H](C)CC[C@@H]1[C@@]24OO3 (single isomer, unassigned) | 16 | – | – |
| C[C@H]1[C@H](c2cccn2C)O[C@@H]2OC3(C)CC[C@H]4[C@H](C)CC[C@@H]1[C@@]24OO3 (single isomer, unassigned) | 4.6 | 1.2 | ED90 (Mus musculus [1]): 8.5 mg/kg; ED50 (Mus musculus [2]): 0.7 mg/kg |
| C[C@H]1[C@H](c2cn(C)c3ccccc23)O[C@@H]2OC3(C)CC[C@H]4[C@H](C)CC[C@@H]1[C@@]24OO3 (single isomer, unassigned) | 4 | – | – |
| CCOC(=O)Cn1cccc1[C@@H]1O[C@@H]2OC3(C)CC[C@H]4[C@H](C)CC[C@@H]([C@H]1C)[C@@]24OO3 (single isomer, unassigned) | 9.1 | – | – |
| C=CCOc1ccc([C@@H]2O[C@@H]3OC4(C)CC[C@H]5[C@H](C)CC[C@@H]([C@H]2C)[C@@]35OO4)c(OCC=C)c1 (single isomer, unassigned) | 6.6 | – | – |
| COc1ccc2cc([C@@H]3O[C@@H]4OC5(C)CC[C@H]6[C@H](C)CC[C@@H]([C@H]3C)[C@@]46OO5)c(OC)cc2c1 (single isomer, unassigned) | 9 | – | – |
| Cc1ccc([C@@H]2O[C@@H]3OC4(C)CC[C@H]5[C@H](C)CC[C@@H]([C@H]2C)[C@@]35OO4)o1 (single isomer, unassigned) | 5.2 | 2 | ED50 (Mus musculus [1]): 15.5 mg/kg; ED90 (Mus musculus [1]): 43 mg/kg; ED50 (Mus musculus [2]): 0.9 mg/kg |
| COc1ccc([C@@H]2O[C@@H]3OC4(C)CC[C@H]5[C@H](C)CC[C@@H]([C@H]2C)[C@@]35OO4)c(OC)c1 (single isomer, unassigned) | 4.2 | – | – |
| C[C@@H]1CC[C@H]2[C@@H](C)C(=O)O[C@@H]3O[C@@]4(C)CC[C@@H]1[C@]32OO4 [ARTEMISININ] | – | 8.5 | ED50 (Mus musculus [2]): 3 mg/kg |
| CCO[C@H]1O[C@@H]2O[C@@]3(C)CC[C@H]4[C@H](C)CC[C@@H]([C@H]1C)[C@@]24OO3 [ARTEMOTIL] | – | 0.5 | ED50 (Plasmodium berghei): 0.3 mg/kg; ED50 (Mus musculus [2]): 0.3 mg/kg |
| CCN(CC)CCCC(C)Nc1ccnc2cc(Cl)ccc12 (stereo unspecified) [CHLOROQUINE] | – | 3.1 | – |
